One assay deals with PC-3. Description: Induction of senescence in human PC3 cells. Type of assay: functional, cell-based. A digest of the protocol:
(§1)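 SA-β-galactosidase staining of PC-3 and DU-145 prostate cancer cells after 72 h at 10 µM; adriamycin 20 nM as positive control; expressed as percentage of positively stained cells.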

The next assay concerns DU-145. Description: Induction of senescence in human DU145 cells. Type of assay: functional, cell-based. An outline of the steps:
as §1

The subject of a further assay is MDA-MB-231. The assay is described as follows: Antitumor activity against human MDA-MB-231 cells xenografted in immunocompromised mouse at 10 mg/kg, iv. Background: In xenograft studies the graft and the host belong to different species.
The target in assay [1] is DNA topoisomerase 2-alpha (Homo sapiens) (UniProt P11388). Description: Inhibition of human topoisomerase 2-mediated kinetoplast DNA […] at 50 uM. An outline of the steps: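 Topoisomerase II strand-passage activity by kDNA decatenation; compounds at 50 µM; catenated networks stay in wells, decatenated kDNA enters ethidium bromide-stained agarose gel; no-enzyme and no-drug reactions as controls.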

For a further assay, the system named is MCF7. The assay is described as follows: Induction of apoptosis in human MCF7 cells assessed as p53 activation. It is filed as functional, cell-based. A digest of the protocol:
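MCF-7 cells treated and p53 activation assessed by immunoblotting, with tubulin as loading control. Adriamycin (2.5 µM, 24 h) served as positive control.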

In assay [2] the target is T1, DNA topoisomerase 1 (Homo sapiens) (UniProt P11387).
T1 sequence (whole entry): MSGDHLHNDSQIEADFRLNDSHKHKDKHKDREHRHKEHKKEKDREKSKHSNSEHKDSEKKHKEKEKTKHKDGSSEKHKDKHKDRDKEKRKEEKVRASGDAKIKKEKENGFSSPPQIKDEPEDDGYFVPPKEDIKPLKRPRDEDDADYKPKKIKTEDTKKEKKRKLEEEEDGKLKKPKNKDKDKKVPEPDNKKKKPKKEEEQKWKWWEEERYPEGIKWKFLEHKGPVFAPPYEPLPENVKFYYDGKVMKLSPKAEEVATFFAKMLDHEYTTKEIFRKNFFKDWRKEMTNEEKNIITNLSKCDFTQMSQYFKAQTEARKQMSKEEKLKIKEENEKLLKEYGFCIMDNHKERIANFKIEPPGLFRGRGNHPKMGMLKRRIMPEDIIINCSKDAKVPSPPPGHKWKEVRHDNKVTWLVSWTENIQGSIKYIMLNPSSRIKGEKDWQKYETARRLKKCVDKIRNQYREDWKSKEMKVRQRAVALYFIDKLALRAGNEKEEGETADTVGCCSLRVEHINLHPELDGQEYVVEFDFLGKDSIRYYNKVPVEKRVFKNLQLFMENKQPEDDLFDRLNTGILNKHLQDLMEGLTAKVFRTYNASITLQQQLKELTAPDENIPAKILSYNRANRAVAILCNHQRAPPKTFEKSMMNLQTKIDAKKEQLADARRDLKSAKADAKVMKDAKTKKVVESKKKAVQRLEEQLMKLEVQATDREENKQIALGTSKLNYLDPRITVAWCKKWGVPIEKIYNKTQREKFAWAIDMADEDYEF
The assay is described as follows: Inhibition of human topoisomerase 1 by DNA unwinding test. An outline of the steps:
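DNA unwinding assay: relaxed pBR322 plasmid converted to supercoiled form in presence of topoisomerase I; compounds at final 4–32 µM (one up to 15–55 µM); ethidium bromide-stained agarose gels; UC50 taken as concentration shifting relaxed band to midpoint between supercoiled and relaxed states.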

The species named for the next assay is Homo sapiens. The assay is described as follows: Inhibition of human topoisomerase 2 at 50 uM by plasmid linearization assay.
A further assay deals with A549. Description: Antitumor activity against human A549 cells xenografted in mouse at 10 mg/kg, iv. It is filed as functional, organism-based. More on the design: dose 10 mg/kg. An outline of the steps:
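Human A549 NSCLC cells grafted orthotopically into the lungs of immunocompromised mice. Compound given i.v. at 10 mg/kg. Survival gain assessed by survival curve analysis.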

Molecules are shown by their SMILES. Activity calls are given as the source filed them. The calls are words filed in the database; no cut-off is given here.

DNA topoisomerase 2-alpha (Homo sapiens), sequence (P11388 whole entry): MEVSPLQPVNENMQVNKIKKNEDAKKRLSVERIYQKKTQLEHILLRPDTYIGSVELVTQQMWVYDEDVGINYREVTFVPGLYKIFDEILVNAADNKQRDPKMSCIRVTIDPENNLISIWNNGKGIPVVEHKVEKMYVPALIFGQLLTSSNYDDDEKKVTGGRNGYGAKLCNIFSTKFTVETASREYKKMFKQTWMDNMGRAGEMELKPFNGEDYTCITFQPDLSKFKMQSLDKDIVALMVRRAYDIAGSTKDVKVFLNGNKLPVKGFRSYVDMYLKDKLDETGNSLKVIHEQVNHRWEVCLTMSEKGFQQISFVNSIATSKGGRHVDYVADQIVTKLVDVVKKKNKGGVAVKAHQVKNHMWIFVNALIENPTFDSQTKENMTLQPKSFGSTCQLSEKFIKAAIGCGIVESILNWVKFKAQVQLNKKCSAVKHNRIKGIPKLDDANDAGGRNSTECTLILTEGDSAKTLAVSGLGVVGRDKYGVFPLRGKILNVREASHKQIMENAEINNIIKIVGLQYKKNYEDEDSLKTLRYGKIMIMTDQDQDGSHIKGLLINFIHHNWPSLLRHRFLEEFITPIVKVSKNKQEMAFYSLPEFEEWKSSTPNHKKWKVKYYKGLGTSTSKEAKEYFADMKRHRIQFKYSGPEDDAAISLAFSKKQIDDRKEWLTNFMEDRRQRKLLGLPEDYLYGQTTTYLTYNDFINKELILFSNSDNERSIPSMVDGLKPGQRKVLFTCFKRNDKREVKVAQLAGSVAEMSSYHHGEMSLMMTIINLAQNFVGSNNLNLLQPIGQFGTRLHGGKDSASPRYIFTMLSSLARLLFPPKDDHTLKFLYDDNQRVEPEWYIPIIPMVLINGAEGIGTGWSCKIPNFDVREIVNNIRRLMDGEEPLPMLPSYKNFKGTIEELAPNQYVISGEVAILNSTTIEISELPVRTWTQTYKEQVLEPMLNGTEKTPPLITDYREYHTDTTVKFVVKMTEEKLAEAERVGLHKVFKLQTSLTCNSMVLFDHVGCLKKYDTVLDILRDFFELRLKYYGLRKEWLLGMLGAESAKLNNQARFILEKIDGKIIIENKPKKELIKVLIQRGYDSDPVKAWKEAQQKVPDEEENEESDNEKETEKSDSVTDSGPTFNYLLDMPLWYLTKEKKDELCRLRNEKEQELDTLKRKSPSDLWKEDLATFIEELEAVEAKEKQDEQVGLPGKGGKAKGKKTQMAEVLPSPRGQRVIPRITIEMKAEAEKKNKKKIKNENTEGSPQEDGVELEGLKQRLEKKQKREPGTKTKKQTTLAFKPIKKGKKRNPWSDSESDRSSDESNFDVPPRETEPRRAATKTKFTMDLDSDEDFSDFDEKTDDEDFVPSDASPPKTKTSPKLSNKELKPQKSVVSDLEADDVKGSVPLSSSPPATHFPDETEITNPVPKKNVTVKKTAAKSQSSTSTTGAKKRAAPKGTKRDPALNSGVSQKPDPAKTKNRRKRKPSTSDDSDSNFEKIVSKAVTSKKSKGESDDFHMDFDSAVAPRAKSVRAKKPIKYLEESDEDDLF

In the case of `COc1cccc2c1C(=O)c1c(O)c3c(c(O)c1C2=O)C[C@@](O)(C(=O)CO)C[C@@H]3O[C@H]1C[C@H](N)[C@H](O)[C@H](C)O1`, the outcome in the assay on PC-3 was inactive. In the assay with DU-145, the outcome was Active.

Turning to `CN(C)CCN1C(=O)c2cccc3cc(N)cc(c23)C1=O`, the result (with MDA-MB-231; in assay [1]; in the assay with MCF7; in the assay listed under Homo sapiens) was Active. Besides, the UC50 in assay [2] is 8 µM. The result in the assay on A549 was inactive.
